Test results published in ChEMBL document CHEMBL1154778, “Synthesis and biological evaluation of C-5 methyl substituted 4-arylthio and 4-aryloxy-3-Iodopyridin-2(1H)-one type anti-HIV agents” (J Med Chem, 2009).

Columns and labels:
[1] = test system: Human immunodeficiency virus 1; assay: Antiviral activity against HIV1 HXB2 harboring Y188L mutant reverse transcriptase infected in human MT4 cells after 5 days by MTT assay; assay type: functional, organism-based; conditions: Human immunodeficiency virus 1, HXB2, MT4, 120 h
Outline: (§1)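 Mutant viruses were made by recombining the mutant PR-RT sequence into a PR-RT-deleted HIV-1 HXB2 proviral clone. MT4 cells were grown in RPMI 1640 with 10% FCS and antibiotics. Virus at 200 CCID50/well and 30000 cells/well were incubated with varied compound concentrations for 5 days at 37 °C, 5% CO2. MTT viability gave IC50, the concentration giving 50% infection versus the drug-free control.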

[2] = test system: Human immunodeficiency virus 1; assay: Antiviral activity against HIV1 HXB2 harboring 100I and K103N mutant reverse transcriptase infected in human MT4 cells after 5 days by MTT assay; assay type: functional, organism-based; conditions: Human immunodeficiency virus 1, HXB2, MT4, 120 h; outline: as §1
[3] = test system: Human immunodeficiency virus 1; assay: Antiviral activity against HIV1 HXB2 harboring K103N and Y181C mutant reverse transcriptase infected in human MT4 cells after 5 days by MTT assay; assay type: functional, organism-based; conditions: Human immunodeficiency virus 1, HXB2, MT4, 120 h; outline: as §1
[4] = test system: Human immunodeficiency virus 1; assay: Antiviral activity against HIV1 HXB2 harboring Y181C mutant reverse transcriptase infected in human MT4 cells after 5 days by MTT assay; assay type: functional, organism-based; conditions: Human immunodeficiency virus 1, HXB2, MT4, 120 h; outline: as §1
[5] = test system: Human immunodeficiency virus 1; assay: Antiviral activity against HIV1 HXB2 harboring 190S mutant reverse transcriptase infected in human MT4 cells after 5 days by MTT assay; assay type: functional, organism-based; conditions: Human immunodeficiency virus 1, HXB2, MT4, 120 h; outline: as §1
[6] = test system: Human immunodeficiency virus 1; assay: Antiviral activity against HIV1 HXB2 harboring 179E mutant reverse transcriptase infected in human MT4 cells after 5 days by MTT assay; assay type: functional, organism-based; conditions: Human immunodeficiency virus 1, HXB2, MT4, 120 h; outline: as §1
[7] = test system: Human immunodeficiency virus 1; assay: Antiviral activity against HIV1 HXB2 harboring 138K mutant reverse transcriptase infected in human MT4 cells after 5 days by MTT assay; assay type: functional, organism-based; conditions: Human immunodeficiency virus 1, HXB2, MT4, 120 h; outline: as §1
[8] = test system: Human immunodeficiency virus 1; assay: Antiviral activity against HIV1 HXB2 harboring 190A mutant reverse transcriptase infected in human MT4 cells after 5 days by MTT assay; assay type: functional, organism-based; conditions: Human immunodeficiency virus 1, HXB2, MT4, 120 h; outline: as §1
[9] = test system: Human immunodeficiency virus 1; assay: Antiviral activity against HIV1 HXB2 harboring 101E and K103N mutant reverse transcriptase infected in human MT4 cells after 5 days by MTT assay; assay type: functional, organism-based; conditions: Human immunodeficiency virus 1, HXB2, MT4, 120 h; outline: as §1
[10] = test system: Human immunodeficiency virus 1; assay: Antiviral activity against HIV1 HXB2 harboring K103N mutant reverse transcriptase infected in human MT4 cells after 5 days by MTT assay; assay type: functional, organism-based; conditions: Human immunodeficiency virus 1, HXB2, MT4, 120 h; outline: as §1
[11] = test system: Human immunodeficiency virus 1; assay: Antiviral activity against HIV-1 LAI harboring wild type reverse transcriptase infected in human MT4 cells after 5 days by MTT assay; assay type: functional, organism-based; conditions: Human immunodeficiency virus 1, LAI, MT4, 120 h
Outline: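 MT4 cells were kept in RPMI 1640 with 10% fetal calf serum and antibiotics at 37 °C, 5% CO2. A range of compound concentrations was incubated with HIV-1 LAI at 200 CCID50/well and 30000 MT4 cells/well for 5 days at 37 °C. Cell viability was read by MTT, and IC50 was the concentration giving 50% infection versus the drug-free control.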

[12] = test system: Human immunodeficiency virus 1; assay: Antiviral activity against HIV1 HXB2 harboring 227C mutant reverse transcriptase infected in human MT4 cells after 5 days by MTT assay; assay type: functional, organism-based; conditions: Human immunodeficiency virus 1, HXB2, MT4, 120 h; outline: as §1
[13] = Selectivity index, ratio of CC50 for human MT4 cells to IC50 for HIV-1 LAI harboring wild type reverse transcriptase infected in human MT4 cells; assay type: functional
Outline: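 Cytotoxicity was measured in mock-infected MT4 cultures (30000 cells/well) given the same compound concentration range, run in parallel with the infected cultures for 5 days at 37 °C, 5% CO2, with MTT viability. CC50 was the concentration reducing viability by 50% versus the drug-free control. SI was CC50 divided by IC50 against HIV-1 LAI.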

[14] = test system: Human immunodeficiency virus 1; assay: Antiviral activity against HIV1 HXB2 harboring 101E mutant reverse transcriptase infected in human MT4 cells after 5 days by MTT assay; assay type: functional, organism-based; conditions: Human immunodeficiency virus 1, HXB2, MT4, 120 h; outline: as §1
[15] = test system: Human immunodeficiency virus 1; assay: Antiviral activity against HIV1 HXB2 harboring 100I mutant reverse transcriptase infected in human MT4 cells after 5 days by MTT assay; assay type: functional, organism-based; conditions: Human immunodeficiency virus 1, HXB2, MT4, 120 h; outline: as §1
[16] = test system: Human immunodeficiency virus 1; assay: Antiviral activity against HIV1 HXB2 harboring 106A mutant reverse transcriptase infected in human MT4 cells after 5 days by MTT assay; assay type: functional, organism-based; conditions: Human immunodeficiency virus 1, HXB2, MT4, 120 h; outline: as §1
[17] = test system: Human immunodeficiency virus 1; assay: Antiviral activity against HIV1 HXB2 harboring 227L and 106A mutant reverse transcriptase infected in human MT4 cells after 5 days by MTT assay; assay type: functional, organism-based; conditions: Human immunodeficiency virus 1, HXB2, MT4, 120 h; outline: as §1
[18] = test system: Human immunodeficiency virus 1; assay: Ratio of compound IC50 to efavirenz IC50 for HIV1 HXB2 harboring Y181C mutant reverse transcriptase infected in human MT4 cells; assay type: functional
[19] = test system: Human immunodeficiency virus 1; assay: Ratio of efavirenz IC50 to compound IC50 for HIV1 HXB2 harboring K103N mutant reverse transcriptase infected in human MT4 cells; assay type: functional
[20] = test system: Human immunodeficiency virus 1; assay: Ratio of efavirenz IC50 to compound IC50 for HIV1 HXB2 harboring Y188L mutant reverse transcriptase infected in human MT4 cells; assay type: functional
[21] = test system: Human immunodeficiency virus 1; assay: Ratio of efavirenz IC50 to compound IC50 for HIV1 HXB2 harboring 100I and K103N mutant reverse transcriptase infected in human MT4 cells; assay type: functional

SMILES	IC50 [1] [nM]	IC50 [2] [nM]	IC50 [3] [nM]	IC50 [4] [nM]	IC50 [5] [nM]	IC50 [6] [nM]	IC50 [7] [nM]	IC50 [8] [nM]	IC50 [9] [nM]	IC50 [10] [nM]	IC50 [11] [nM]	IC50 [12] [nM]	Ratio CC50/IC50 [13]	IC50 [14] [nM]	IC50 [15] [nM]	IC50 [16] [nM]	IC50 [17] [nM]	other results
CCc1c(C)[nH]c(=O)c(N(C)C)c1C(=O)c1cc(C)cc(C)c1	158	39.8	158	63.1	3.98	2.51	6.31	12.6	12.6	10	3.98	631	2512	7.94	6.31	6.31	398	
Cc1cc(C)cc(Sc2c(Cn3ncnn3)c(C)[nH]c(=O)c2I)c1	31.6	3.98	32.9	10	0.3	0.8	2.6	1	5	1.25	0.63	50.1	>158489	3.3	1.25	0.6	50.1	
CCc1c(C)[nH]c(=O)c(I)c1Oc1cc(C)cc(C)c1					1.99	1.99	3.98		15.8			63.1	9000	6.31	6.31	5.01	398	Ratio IC50 [18]: 10; Ratio IC50 [19]: 10; Ratio IC50 [20]: 3
Cc1cc(C)cc(Oc2c(Cn3ccnc3)c(C)[nH]c(=O)c2I)c1	31.6	23.7	71.2	10	2.2	5.1	11.2	8	28.6	2.51	1.99		>50118	9.2	6.31	3.7		
CCc1c(C)[nH]c(=O)c(N(C)C)c1Cc1cc(C)cc(C)c1	251		794	100				63.1		31.6	7.94		12589	15.8	50.1	39.8		
Cc1cc(C)cc(Oc2c(Cn3cnnn3)c(C)[nH]c(=O)c2I)c1	10.3	4.7	17.4	5.9	0.4	1.4	3.9	3.7	4.6	1.4	0.79	2.6	>100000	4	4	2	3.8	
Cc1ccnc2c1NC(=O)c1cccnc1N2C1CC1 [NEVIRAPINE]	100000		100000	10000	44	195	51					135					163	
Cc1cc(C)cc(Sc2c(Cn3cnnn3)c(C)[nH]c(=O)c2I)c1	15.8	1.25	6.8	7.9	0.2	0.8	1.1	0.9	1	0.31	1.25	31.6	>79433	1.4	0.79	0.5	39.8	Ratio IC50 [21]: 1000
Cc1cc(C)cc(Oc2c(CSCc3csc(C)n3)c(C)[nH]c(=O)c2I)c1	7.9	158		6.3						1	1	39.8	>100000		3.16			EC50 [17]: 158 nM
CCSCc1c(C)[nH]c(=O)c(I)c1Oc1cc(C)cc(C)c1	31.6	15.8	19.9	6.3	10	10	25.1	19.9	19.9	6.3	1.25	199	>79433	19.9	7.94	7.94	125	
Cc1cc(C)cc(Oc2c(CSCc3ccco3)c(C)[nH]c(=O)c2I)c1	31.6	31.6	5.01	5	1.25	1	1.25	3.16	3.98	1	1.25	39.8	>79433	6.31	6.31	1.58	125	
O=C1Nc2ccc(Cl)cc2[C@@](C#CC2CC2)(C(F)(F)F)O1 [EFAVIRENZ]					251	5.01		10						6.3			25.1	
